Measured values reported in ChEMBL document CHEMBL3244138, “New antiarrhythmic agents. 3. Primary beta-amino anilides” (J Med Chem, 1979).
Activity calls are given as the source filed them. The rule behind the calls is not given here.

Assays:
[1] = test system: Mus musculus; experiment: Toxicity in mouse assessed as convulsion at 100 mg/kg, sc measured up to 20 mins; format: organism-based; set-up: dose 100 mg/kg, route subcutaneous; details: in vivo
Summary of the method: (§1)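 Preliminary screen: drug dissolved in 0.9% saline and given subcutaneously at 100 mg/kg to groups of 10 mice. Animals were watched for 20 min for ataxia, convulsions, loss of righting reflex or death. Each sign was recorded as the number of animals affected out of 10 tested.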

[2] = test system: Mus musculus; experiment: Toxicity in mouse assessed as loss of righting reflex at 100 mg/kg, sc measured up to 20 mins; format: organism-based; set-up: dose 100 mg/kg, route subcutaneous; details: in vivo; summary of the method: as §1
[3] = test system: Mus musculus; experiment: Toxicity in mouse assessed as mortality at 100 mg/kg, sc measured up to 20 mins; format: organism-based; set-up: dose 100 mg/kg, route subcutaneous; details: in vivo; summary of the method: as §1
[4] = test system: Mus musculus; experiment: Antiarrhythmic activity in sc dosed mouse assessed as protection against chloroform-induced fibrillation; format: functional; details: Heart
Summary of the method: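 Mice (10 per dose) got at least three sc doses in 0.9% saline, chosen for low to high protection. After 20 min, chloroform vapour was given until respiration stopped, then fibrillation versus coordinated ventricular contraction was scored visually.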

[5] = test system: Mus musculus; experiment: Ratio of lidocaine ED50 to compound ED50 for antiarrhythmic activity sc dosed mouse assessed as protection against chloroform-induced fibrillation; format: functional, Heart
[6] = test system: Canis familiaris; experiment: Antiarrhythmic activity in left anterior descending coronary artery ligated myocardial infarction model of dog assessed as clearing value of ventricular ectopic beats at 0.5 mg/kg/min, iv; format: functional, Canis lupus familiaris, Heart
Summary of the method: (§2)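 Dogs with myocardial infarction from two-step ligation of the left anterior descending coronary artery were studied the day after ligation and given a drug infusion. Control percent ventricular ectopic beats, ventricular rate (beats/min) and mean arterial pressure (mmHg) were taken before infusion. Clearing values and dose were taken at the time of lowest ectopic-beat incidence; results are means and SD of 3–14 experiments.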

[7] = test system: Canis familiaris; experiment: Antiarrhythmic activity in left anterior descending coronary artery ligated myocardial infarction model of dog assessed as clearing value of ventricular rate at 0.5 mg/kg/min, iv; format: functional, Canis lupus familiaris, Heart; summary of the method: as §2
[8] = test system: Canis familiaris; experiment: Antiarrhythmic activity in left anterior descending coronary artery ligated myocardial infarction model of dog assessed as mean arterial blood pressure at 0.5 mg/kg/min, iv; format: functional, Canis lupus familiaris; summary of the method: as §2
[9] = test system: Canis familiaris; experiment: Antiarrhythmic activity in iv dosed left anterior descending coronary artery ligated myocardial infarction model of dog assessed as dose required for reduction of ectopic beats to <= 5%; format: functional, Canis lupus familiaris, Heart; summary of the method: as §2
[10] = test system: Canis familiaris; experiment: Toxicity in iv dosed left anterior descending coronary artery ligated myocardial infarction model of dog assessed as dose required to cause toxic effect; format: organism-based, Canis lupus familiaris; details: in vivo
[11] = test system: Mus musculus; experiment: Toxicity in mouse assessed as ataxia at 100 mg/kg, sc measured up to 20 mins; format: organism-based; set-up: dose 100 mg/kg, route subcutaneous; details: in vivo; summary of the method: as §1
[12] = test system: Canis familiaris; experiment: Toxicity in iv dosed left anterior descending coronary artery ligated myocardial infarction model of dog assessed as dose required to cause convulsion; format: organism-based, Canis lupus familiaris; details: in vivo
[13] = test system: Canis familiaris; experiment: Cardiovascular toxicity in iv dosed left anterior descending coronary artery ligated myocardial infarction model of dog; format: organism-based, Canis lupus familiaris; details: in vivo
[14] = test system: Canis familiaris; experiment: Toxicity in iv dosed left anterior descending coronary artery ligated myocardial infarction model of dog at 0.20 mmol/kg, iv; format: organism-based, Canis lupus familiaris; details: in vivo
[15] = test system: Canis familiaris; experiment: Toxicity in iv dosed left anterior descending coronary artery ligated myocardial infarction model of dog at 0.25 mmol/kg, iv; format: organism-based, Canis lupus familiaris; details: in vivo
[16] = test system: Canis familiaris; experiment: Toxicity in iv dosed left anterior descending coronary artery ligated myocardial infarction model of dog assessed as dose required to cause death; format: organism-based, Canis lupus familiaris; details: in vivo
Summary of the method: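 Baseline ectopic beats, ventricular rate and mean arterial pressure were recorded before drug infusion. Infusion was stopped at a toxic level, and the cumulative dose in mmol/kg causing death was recorded.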

[17] = test system: Canis familiaris; experiment: Toxicity in left anterior descending coronary artery ligated myocardial infarction model of dog at […], iv; format: organism-based, Canis lupus familiaris; details: in vivo
[18] = test system: Mus musculus; experiment: Antiarrhythmic activity in mouse assessed as protection against chloroform-induced fibrillation at 100 mg/kg, sc; format: functional, organism-based; set-up: dose 100 mg/kg; details: Heart
Summary of the method: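 Preliminary screen: single 100 mg/kg sc dose in 0.9% saline to 10 mice. After 20 min, each mouse was held in chloroform-saturated air until respiration ceased, and the thorax was opened at once. A mouse counted as protected if ventricular contractions were coordinated rather than fibrillating. Read-out is the number protected of 10.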

[19] = Oral bioavailability in dog; format: ADME, organism-based, Canis lupus familiaris; details: in vivo
[20] = test system: Mus musculus; experiment: Toxicity in mouse assessed as ataxia at 200 mg/kg, sc measured up to 20 mins; format: organism-based; set-up: dose 200 mg/kg, route subcutaneous; details: in vivo
Summary of the method: (§3)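 Mice (10 per dose) received drug sc in 0.9% saline and were watched for 20 min for ataxia, convulsions, loss of righting reflex and death, before chloroform exposure. Read-out is the number affected of 10 tested.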

[21] = test system: Mus musculus; experiment: Toxicity in mouse assessed as loss of righting reflex at 200 mg/kg, sc measured up to 20 mins; format: organism-based; set-up: dose 200 mg/kg, route subcutaneous; details: in vivo; summary of the method: as §3

Cc1cccc(C)c1NC(=O)C(C)N (centres undefined) [TOCAINIDE]
Activity [1]: Non-toxic | Activity [2]: Non-toxic | Activity [3]: Non-toxic | ED50 [4]: 1300 µmol/kg | Ratio ED50 [5]: 0.2 | Activity [6]: 2% | Activity [7]: 148 bpm | Activity [8]: 108 mmHg | Activity [9]: 0.32 mmol/kg | Activity [10]: 0.3 mmol/kg

Cc1cccc(C)c1N(C)C(=O)CC(C)N.O.O=C(O)C(O)C(O)C(=O)O (centres undefined)
Activity [11]: Toxic | Activity [2]: Non-toxic | Activity [3]: Non-toxic

CCN(CC)CCC(=O)Nc1c(C)cccc1C
Activity [11]: Toxic | Activity [2]: Non-toxic | Activity [3]: Non-toxic | ED50 [4]: 280 µmol/kg | Ratio ED50 [5]: 0.9 | Activity [6]: 15% | Activity [7]: 132 bpm | Activity [8]: 115 mmHg | Activity [9]: 0.01 mmol/kg | Activity [12]: 0.04 mmol/kg | Activity [13]: Toxic | Activity [14]: Toxic | Activity [15]: Toxic

Cc1cccc(C)c1NC(=O)CC(C)(C)N.Cl
Activity [11]: Non-toxic | Activity [1]: Non-toxic | Activity [2]: Non-toxic | Activity [3]: Non-toxic | ED50 [4]: 250 µmol/kg | Ratio ED50 [5]: 1 | Activity [6]: 39% | Activity [7]: 138 bpm | Activity [8]: 95 mmHg | Activity [9]: 0.04 mmol/kg | Activity [16]: 0.17 mmol/kg

CCc1cccc(C)c1NC(=O)CC(C)N.Cl (centres undefined)
Activity [11]: Non-toxic | Activity [1]: Non-toxic | Activity [2]: Non-toxic | Activity [3]: Non-toxic | ED50 [4]: 540 µmol/kg | Ratio ED50 [5]: 0.5

Cc1cccc(C)c1NC(=O)CCN.Cl
Activity [11]: Non-toxic | Activity [1]: Non-toxic | Activity [2]: Non-toxic | Activity [3]: Non-toxic | ED50 [4]: 560 µmol/kg | Ratio ED50 [5]: 0.5 | Activity [6]: 5% | Activity [7]: 120 bpm | Activity [8]: 85 mmHg | Activity [9]: 0.23 mmol/kg | Activity [17]: Non-toxic

CCN(CC)CC(=O)Nc1c(C)cccc1C [LIDOCAINE]
Activity [18]: Active | Activity [11]: Toxic | Activity [1]: Toxic | Activity [2]: Toxic | Activity [3]: Non-toxic | ED50 [4]: 260 µmol/kg | Ratio ED50 [5]: 1 | Activity [6]: 4% | Activity [7]: 133 bpm | Activity [8]: 101 mmHg | Activity [9]: 0.21 mmol/kg | Activity [10]: 0.27 mmol/kg

Cc1cccc(C)c1NC(=O)CC(C)N.Cl (centres undefined)
Activity [11]: Non-toxic | Activity [1]: Non-toxic | Activity [2]: Non-toxic | Activity [3]: Non-toxic | ED50 [4]: 460 µmol/kg | Ratio ED50 [5]: 0.6 | Activity [6]: 0% | Activity [7]: 148 bpm | Activity [8]: 97 mmHg | Activity [9]: 0.1 mmol/kg | Activity [10]: 0.33 mmol/kg | bioavailability [19]: > 90%

CCN(C(=O)CC(C)N)c1c(C)cccc1C.O.O=C(O)C(O)C(O)C(=O)O (centres undefined)
Activity [11]: Toxic | Activity [1]: Toxic

Cc1cccc(C)c1N(C)C(=O)CCN.Cl.O
Activity [18]: inactive | Activity [11]: Non-toxic | Activity [1]: Non-toxic | Activity [2]: Non-toxic | Activity [3]: Non-toxic | Activity [20]: Toxic | Activity [21]: Non-toxic

CCc1cccc(C)c1NC(=O)CCN.Cl
Activity [11]: Non-toxic | Activity [1]: Non-toxic | Activity [2]: Non-toxic | Activity [3]: Non-toxic | ED50 [4]: 1990 µmol/kg | Ratio ED50 [5]: 0.1

CCC(N)CC(=O)Nc1c(C)cccc1C.Cl (centres undefined)
Activity [11]: Non-toxic | Activity [1]: Non-toxic | Activity [2]: Non-toxic | Activity [3]: Non-toxic | ED50 [4]: 380 µmol/kg | Ratio ED50 [5]: 0.7
